What was measured:
Format in all cases: ADME, organism-based
[1] = tested on: Mus musculus; test: The biodistribution time for compound radioactivity after concomitant administration of [[131 I ]L-HML-NGA and compound in mice. It is expressed as percent injected dose per kidney after 15 minutes; conditions: in vivo, 0.25 h
How it was run: (§1)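 Six-week-old male ddY mice received an intravenous injection of a 1:1 mix of the 131I- and 125I-labelled galactosyl-neoglycoalbumin conjugates, each diluted to 90 µg/mL protein in 0.1 M PBS pH 6.0, at 9 µg radioiodinated NGA per mouse. Groups of five were killed at 5, 15 and 30 min, 1 and 3 h. Organs were excised, weighed and well-counted, giving %ID/organ (blood %ID/g) as mean (SD).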

[2] = tested on: Mus musculus; test: The biodistribution time for compound radioactivity after concomitant administration of [131 I ]L-HML-NGA and compound in mice. It is expressed as percent injected dose per liver after 15 minutes; conditions: in vivo, 0.25 h; how it was run: as §1
[3] = tested on: Mus musculus; test: The biodistribution time for compound radioactivity after concomitant administration of [131 I ]L-HML-NGA and compound in mice. It is expressed as percent injected dose per stomach after 5 minutes; conditions: in vivo; how it was run: as §1
[4] = tested on: Mus musculus; test: The biodistribution time for compound radioactivity after concomitant administration of [131 I ]L-HML-NGA and compound in mice. It is expressed as percent injected dose per neck after 30 minutes; conditions: in vivo, 0.5 h; how it was run: as §1
[5] = tested on: Mus musculus; test: The biodistribution time for compound radioactivity after concomitant administration of [131 I ]L-HML-NGA and compound in mice. It is expressed as percent injected dose per intestine after 15 minutes; conditions: in vivo, 0.25 h; how it was run: as §1
[6] = tested on: Mus musculus; test: The biodistribution time for compound radioactivity after concomitant administration of [131 I ]L-HML-NGA and compound in mice. It is expressed as percent injected dose per neck after 1 hour; conditions: in vivo; how it was run: as §1
[7] = tested on: Mus musculus; test: The biodistribution time for compound radioactivity after concomitant administration of [131 I ]L-HML-NGA and compound in mice. It is expressed as percent injected dose per intestine after 5 minutes; conditions: in vivo; how it was run: as §1
[8] = tested on: Mus musculus; test: The biodistribution time for compound radioactivity after concomitant administration of [[131 I ]L-HML-NGA and compound in mice. It is expressed as percent injected dose per kidney after 5 minutes; conditions: in vivo; how it was run: as §1
[9] = tested on: Mus musculus; test: The biodistribution time for compound radioactivity after concomitant administration of [131 I ]L-HML-NGA and compound in mice. It is expressed as percent injected dose per gram of blood tissue after 5 minutes; conditions: in vivo; how it was run: as §1
[10] = tested on: Mus musculus; test: The biodistribution time for compound radioactivity after concomitant administration of [131 I ]L-HML-NGA and compound in mice. It is expressed as percent injected dose per liver after 30 minutes; conditions: in vivo, 0.5 h; how it was run: as §1
[11] = tested on: Mus musculus; test: The biodistribution time for compound radioactivity after concomitant administration of [131 I ]L-HML-NGA and compound in mice. It is expressed as percent injected dose per neck after 5 minutes; conditions: in vivo; how it was run: as §1
[12] = tested on: Mus musculus; test: The biodistribution time for compound radioactivity after concomitant administration of [131 I ]L-HML-NGA and compound in mice. It is expressed as percent injected dose per stomach after 15 minutes; conditions: in vivo, 0.25 h; how it was run: as §1
[13] = tested on: Mus musculus; test: The biodistribution time for compound radioactivity after concomitant administration of [131 I ]L-HML-NGA and compound in mice. It is expressed as percent injected dose per liver after 5 minutes; conditions: in vivo; how it was run: as §1
[14] = tested on: Mus musculus; test: The biodistribution time for compound radioactivity after concomitant administration of [131 I ]L-HML-NGA and compound in mice. It is expressed as percent injected dose per neck after 15 minutes; conditions: in vivo, 0.25 h; how it was run: as §1
[15] = tested on: Mus musculus; test: The biodistribution time for compound radioactivity after concomitant administration of [131 I ]L-HML-NGA and compound in mice. It is expressed as percent injected dose per gram of blood tissue after 30 minutes; conditions: in vivo, 0.5 h; how it was run: as §1
[16] = tested on: Mus musculus; test: The biodistribution time for compound radioactivity after concomitant administration of [131 I ]L-HML-NGA and compound in mice. It is expressed as percent injected dose per gram of blood tissue after 15 minutes; conditions: in vivo, 0.25 h; how it was run: as §1
[17] = tested on: Mus musculus; test: The biodistribution time for compound radioactivity after concomitant administration of [131 I ]L-HML-NGA and compound in mice. It is expressed as percent injected dose per stomach after 3 hours; conditions: in vivo; how it was run: as §1
[18] = tested on: Mus musculus; test: The biodistribution time for compound radioactivity after concomitant administration of [131 I ]L-HML-NGA and compound in mice. It is expressed as percent injected dose per liver after 1 hour; conditions: in vivo; how it was run: as §1
[19] = tested on: Mus musculus; test: The biodistribution time for compound radioactivity after concomitant administration of [[131 I ]L-HML-NGA and compound in mice. It is expressed as percent injected dose per kidney after 3 hours; conditions: in vivo; how it was run: as §1
[20] = tested on: Mus musculus; test: The biodistribution time for compound radioactivity after concomitant administration of [131 I ]L-HML-NGA and compound in mice. It is expressed as percent injected dose per intestine after 30 minutes; conditions: in vivo, 0.5 h; how it was run: as §1
[21] = tested on: Mus musculus; test: The biodistribution time for compound radioactivity after concomitant administration of [131 I ]L-HML-NGA and compound in mice. It is expressed as percent injected dose per liver after 3 hours; conditions: in vivo; how it was run: as §1
[22] = tested on: Mus musculus; test: The biodistribution time for compound radioactivity after concomitant administration of [131 I ]L-HML-NGA and [compound in mice. It is expressed as percent injected dose per stomach after 1 hour; conditions: in vivo; how it was run: as §1
[23] = tested on: Mus musculus; test: The biodistribution time for compound radioactivity after concomitant administration of [[131 I ]L-HML-NGA and compound in mice. It is expressed as percent injected dose per kidney after 30 minutes; conditions: in vivo, 0.5 h; how it was run: as §1
[24] = Cumulative radioactivity exerted by compound in the urine at 24 hour postinjection of [131 I ]L-HML-NGA and compound; conditions: in vivo
How it was run: (§2)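 Mice received one i.v. co-injection of the dual-isotope NGA mixture, 9 µg of each radioiodinated protein, and were housed in metabolic cages for 24 h. Cumulative urine and feces were collected and counted. Values are % injected dose, mean (SD) of five animals, with a Student's paired t-test between the two co-administered conjugates.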

[25] = tested on: Mus musculus; test: The biodistribution time for compound radioactivity after concomitant administration of [131 I ]L-HML-NGA and compound in mice. It is expressed as percent injected dose per stomach after 30 minutes; conditions: in vivo, 0.5 h; how it was run: as §1
[26] = tested on: Mus musculus; test: The biodistribution time for compound radioactivity after concomitant administration of [131 I ]L-HML-NGA and compound in mice. It is expressed as percent injected dose per intestine after 3 hours; conditions: in vivo; how it was run: as §1
[27] = tested on: Mus musculus; test: The biodistribution time for compound radioactivity after concomitant administration of [131 I ]L-HML-NGA and compound in mice. It is expressed as percent injected dose per intestine after 1 hour; conditions: in vivo; how it was run: as §1
[28] = Cumulative radioactivity exerted by compound in the feces at 24 hour postinjection of [131 I ]L-HML-NGA and compound.; conditions: in vivo; how it was run: as §2
[29] = tested on: Mus musculus; test: The biodistribution time for compound radioactivity after concomitant administration of [131 I ]L-HML-NGA and compound in mice. It is expressed as percent injected dose per gram of blood tissue after 1 hour; conditions: in vivo; how it was run: as §1
[30] = tested on: Mus musculus; test: The biodistribution time for compound radioactivity after concomitant administration of [131 I ]L-HML-NGA and compound in mice. It is expressed as percent injected dose per gram of blood tissue after 3 hours; conditions: in vivo; how it was run: as §1
[31] = tested on: Mus musculus; test: The biodistribution time for compound radioactivity after concomitant administration of [[131 I ]L-HML-NGA and compound in mice. It is expressed as percent injected dose per kidney after 1 hour; conditions: in vivo; how it was run: as §1
[32] = tested on: Mus musculus; test: The biodistribution time for compound radioactivity after concomitant administration of [131 I ]L-HML-NGA and compound in mice. It is expressed as percent injected dose per neck after 3 hours; conditions: in vivo; how it was run: as §1
[33] = organism: Homo sapiens; test: The percent protein-bound radioactivity in NGAfractions following incubation of radioiodinated compound in human serum after 3 hours
How it was run: (§3)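 Conjugates were diluted to 0.5 mg/mL in 0.1 M PBS pH 6.0, and 20 µL was added to 230 µL of freshly prepared human serum. Samples were incubated at 37 °C and taken at 1, 3, 6 or 24 h. Protein-bound fraction (Rf 0) was separated from small metabolites (Rf 0.6-0.9) by paper chromatography in methanol-water 4:1. Protein-bound radioactivity was divided by the initial radiochemical purity. Values are mean (SD).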

[34] = organism: Homo sapiens; test: The percent protein-bound radioactivity in NGAfractions following incubation of radioiodinated compound in human serum after 24 hours; how it was run: as §3
[35] = tested on: Mus musculus; test: The biodistribution time for compound radioactivity after concomitant administration of [131 I ]L-HML-NGA and compound in mice. It is expressed as percent injected dose per neck. Values are mean(SD) of five animals for each experiment after 3 hours; conditions: in vivo; how it was run: as §1
[36] = organism: Homo sapiens; test: The percent protein-bound radioactivity in NGAfractions following incubation of radioiodinated compound in human serum after 1 hour; how it was run: as §3
[37] = organism: Homo sapiens; test: The percent protein-bound radioactivity in NGAfractions following incubation of radioiodinated compound in human serum after 6 hours; conditions: in vitro; how it was run: as §3

Radioactivity [1] [%] | Radioactivity [2] [%] | Radioactivity [3] [%] | Radioactivity [4] [%] | Radioactivity [5] [%] | Radioactivity [6] [%] | Radioactivity [7] [%] | Radioactivity [8] [%] | Radioactivity [9] [%] | Radioactivity [10] [%] | Radioactivity [11] [%] | Radioactivity [12] [%] | Radioactivity [13] [%] | Radioactivity [14] [%] | Radioactivity [15] [%] | Radioactivity [16] [%] | Radioactivity [17] [%] | Radioactivity [18] [%] | Radioactivity [19] [%] | Radioactivity [20] [%] | Structure (SMILES) | also measured
2.97 | 66.9 | 0.24 | 0.18 | 5.11 | 0.11 | 1.14 | 1.26 | 1.15 | 27.49 | 0.15 | 0.65 | 93.14 | 0.2 | 1.11 | 1.78 | 1.09 | 12.6 | 0.34 | 21.6 | N[C@@H](CS)C(=O)SC1CC(=O)N(CCCC[C@@H](NC(=O)CNC(=O)c2cccc([125I])c2)C(=O)O)C1=O (some centres undefined) | Radioactivity [21]: 3.62%; Radioactivity [22]: 1.4%; Radioactivity [23]: 1.73%; Radioactivity [24]: 39.1%; Radioactivity [25]: 2%; Radioactivity [26]: 40.82%; Radioactivity [27]: 34.28%; Radioactivity [28]: 40.97%; Radioactivity [29]: 0.54%; Radioactivity [30]: 0.34%; Radioactivity [31]: 0.72%; Radioactivity [32]: 0.04%
4.38 | 55.86 | 0.24 | 0.19 | 2.26 | 0.07 | 0.43 | 0.33 | 1.17 | 18.1 | 0.11 | 0.5 | 93.67 | 0.25 | 1.7 | 2.76 | 0.35 | 5.92 | 0.22 | 4.79 | N=C(CCCSC1CC(=O)N(CCCC[C@H](NC(=O)CNC(=O)c2cccc([125I])c2)C(=O)O)C1=O)NC(=O)[C@@H](N)CCCCN (some centres undefined) | Radioactivity [33]: 99.4%; Radioactivity [34]: 97.85%; Radioactivity [35]: 0.03%; Radioactivity [21]: 3%; Radioactivity [36]: 99.88%; Radioactivity [22]: 0.42%; Radioactivity [23]: 4.64%; Radioactivity [24]: 78.26%; Radioactivity [25]: 0.36%; Radioactivity [37]: 99.5%; Radioactivity [26]: 4.96%; Radioactivity [27]: 5.17%; Radioactivity [28]: 4.03%; Radioactivity [29]: 0.73%; Radioactivity [30]: 0.41%; Radioactivity [31]: 1.04%
1.62 | 77.12 | 0.24 | 0.07 | 7.17 | 0.04 | 0.71 | 0.8 | 0.76 | 34.19 | 0.06 | 0.46 | 93.75 | 0.06 | 0.64 | 0.68 | 1.48 | 10.12 | 0.38 | 33.84 | N[C@@H](CS)C(=O)SC1CC(=O)N(CCCCCNC(=O)CNC(=O)c2cccc([125I])c2)C1=O (some centres undefined) | Radioactivity [33]: 99.12%; Radioactivity [34]: 97.26%; Radioactivity [21]: 5.72%; Radioactivity [36]: 100.07%; Radioactivity [22]: 0.61%; Radioactivity [23]: 1.72%; Radioactivity [24]: 25.5%; Radioactivity [25]: 0.54%; Radioactivity [37]: 98.56%; Radioactivity [26]: 59.36%; Radioactivity [27]: 55.62%; Radioactivity [28]: 58.83%; Radioactivity [29]: 0.32%; Radioactivity [30]: 0.23%; Radioactivity [31]: 0.77%; Radioactivity [32]: 0.04%
